Measured values as given in ChEMBL document CHEMBL2177067 (J Med Chem, 2012).
Values after ≈ are worked out from the molar mass of the structure shown.

What was measured:
[1] = Selectivity index, ratio of CC50 for human HeLa cells to MIC for Bacillus anthracis; format: functional
Summary of the method: (§1)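 Selectivity index is HeLa CC50 (MTS assay) divided by the bacterial MIC.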

[2] = Selectivity index, ratio of CC50 for human HeLa cells to MIC for Staphylococcus aureus ATCC 25923; format: functional; summary of the method: as §1
Staphylococcus aureus [3] = assay: Antibacterial activity against Staphylococcus aureus ATCC 25923 by broth microdilution method; format: functional
Bacillus anthracis = assay: Antibacterial activity against Bacillus anthracis by broth microdilution method; format: functional
[4] = Inhibition of Staphylococcus aureus ATCC 25923 replicative DnaB helicase-mediated ATP-dependent dissociation of Hel-5'FAM:Hel-3'BHQ by FRET assay
Summary of the method: (§2)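 Unwinding was read by FRET as helicase-driven, ATP-dependent dissociation of annealed Hel-5′FAM and Hel-3′BHQ oligonucleotides, one fluorescent and the other quencher-labelled. The replicative helicases were prepared as described earlier.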

Replicative DNA helicase = molecular target: T1, Replicative DNA helicase (Bacillus anthracis, UniProt A0A6L8Q2B7); assay: Inhibition of Bacillus anthracis Sterne 34F2 replicative DNA helicase-mediated ATP-dependent dissociation of Hel-5'FAM:Hel-3'BHQ by FRET assay; set-up: species or system Bacillus anthracis str. Sterne; summary of the method: as §2
T1 sequence (A0A6L8Q2B7 whole entry): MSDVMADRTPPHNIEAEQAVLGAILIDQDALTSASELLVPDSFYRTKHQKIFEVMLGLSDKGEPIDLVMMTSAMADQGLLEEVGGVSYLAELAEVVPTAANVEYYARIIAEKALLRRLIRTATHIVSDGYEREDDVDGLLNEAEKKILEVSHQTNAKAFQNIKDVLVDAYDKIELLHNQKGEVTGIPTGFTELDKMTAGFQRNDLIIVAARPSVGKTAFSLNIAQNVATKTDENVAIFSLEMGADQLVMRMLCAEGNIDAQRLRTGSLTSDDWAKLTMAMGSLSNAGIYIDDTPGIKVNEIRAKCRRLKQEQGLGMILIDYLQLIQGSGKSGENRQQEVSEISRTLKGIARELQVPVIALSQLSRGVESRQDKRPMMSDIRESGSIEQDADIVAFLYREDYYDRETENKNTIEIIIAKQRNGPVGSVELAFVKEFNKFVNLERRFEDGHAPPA

HeLa = assay: Cytotoxicity against human HeLa cells by MTS assay; format: cell-based
Staphylococcus aureus [5] = assay: Antibacterial activity against Staphylococcus aureus ATCC 25923 by broth microdilution method in presence of reserpine; format: functional

Compound	Selectivity Index [1]	Selectivity Index [2]	MIC (Staphylococcus aureus [3]) [µM]	MIC (Bacillus anthracis) [µM]	IC50 [4] [µM]	IC50 (Replicative DNA helicase) [µM]	CC50 (HeLa) [µM]	MIC (Staphylococcus aureus [5]) [µM]
Cc1c(CCC(=O)O)c(=O)oc2c(C)c(OCc3cccc4ccccc34)ccc12	0.09	<0.06	> 100	65 (≈ 26.2 µg/mL)				
CNC(=O)CCc1c(C)c2ccc(OCc3ccc(-c4ccc(Cl)cc4)cc3)c(C)c2oc1=O	0.91	0.91	> 100	> 100	38	> 100	90.7	
Cc1c(CCC(=O)O)c(=O)oc2c(C)c(OCc3nccc4ccccc34)ccc12					> 100	> 100		
Cc1c(CCC(=O)O)c(=O)oc2c(C)c(OCc3ccccc3-c3ccccc3)ccc12	1.8	0.4	10 (≈ 4.28 µg/mL)	2.5 (≈ 1.07 µg/mL)	9	10.2	4.4	
C=CCOc1ccc2c(C)c(CCC(=O)O)c(=O)oc2c1C					> 100	> 100		
Cc1c(CCC(=O)O)c(=O)oc2c(C)c(OCc3ccc(-c4ccccc4C#N)cc3)ccc12	15.6	7.8	2.5 (≈ 1.13 µg/mL)	1.25 (≈ 0.567 µg/mL)	4.6	3.8	19.5	
Cc1c(CCC(=O)O)c(=O)oc2c(C)c(OCc3ccc(-c4ccc(F)cc4F)cc3)ccc12			> 100	> 100	4.9	9		
Cc1c(CCC(=O)O)c(=O)oc2c(C)c(OCc3c4ccccc4cc4ccccc34)ccc12	3.3	0.4	20 (≈ 9.05 µg/mL)	2.5 (≈ 1.13 µg/mL)	8.3	7.2	8.3	50
Cc1c(CCC(=O)NCCN(C)C)c(=O)oc2c(C)c(OCc3ccc(-c4ccccc4)cc3)ccc12	0.44	0.22	5 (≈ 2.49 µg/mL)	2.5 (≈ 1.25 µg/mL)	1.7	1.8	1.1	
Cc1c(CCC(=O)O)c(=O)oc2c(C)c(OCc3cccc(-c4ccccc4)c3)ccc12	9	0.3	20 (≈ 8.57 µg/mL)	0.625 (≈ 0.268 µg/mL)	6	7.5	5.6	
Cc1c(CCC(=O)O)c(=O)oc2c(C)c(OCc3ccc4ccc(Cl)cc4n3)ccc12					50	56		
Cc1c(CCCC(=O)O)c(=O)oc2c(C)c(OCc3ccc(-c4ccccc4)cc3)ccc12	25	<0.8	> 100	1.25 (≈ 0.553 µg/mL)	2.2	2	31	> 100
Cc1c(CCC(=O)O)c(=O)oc2c(C)c(OCc3ccc(-c4ccc(Cl)c(Cl)c4)cc3)ccc12	6.4	6.4	3 (≈ 1.49 µg/mL)	3 (≈ 1.49 µg/mL)	2.4	3	19.2	6.3
Cc1c(CCC(=O)O)c(=O)oc2cc(OCc3ccccc3-c3ccccc3)ccc12	1.6	0.6	12.5 (≈ 5.18 µg/mL)	5 (≈ 2.07 µg/mL)	12	19	7.8	
Cc1c(CC(=O)O)c(=O)oc2c(C)c(OCc3ccc(-c4ccccc4)cc3)ccc12	46	14	8.2 (≈ 3.4 µg/mL)	2.5 (≈ 1.04 µg/mL)	8.6	9	115	12.5
Cc1c(CCC(=O)O)c(=O)oc2c(C)c(OCc3ccc(-c4ccc(F)cc4)cc3)ccc12	>24	6.4	3 (≈ 1.34 µg/mL)	< 0.8	3.7	5.1	19.2	
C#CCOc1ccc2c(C)c(CCC(=O)O)c(=O)oc2c1C					> 100	> 100		
Cc1c(CCC(=O)O)c(=O)oc2c(C)c(OCc3ccncc3)ccc12					> 100	> 100		
Cc1c(CCC(=O)O)c(=O)oc2cc(OCc3ccc(-c4ccccc4)cc3)ccc12	8.5	6.8	3.12 (≈ 1.3 µg/mL)	2.5 (≈ 1.04 µg/mL)	6	9.7	21.2	
Cc1c(CCC(=O)O)c(=O)oc2c(C)c(OCc3ccc4ccccc4c3)ccc12	7.6	<1	> 100	5 (≈ 2.01 µg/mL)	8	9	38	> 100
Cc1c(CCC(=O)O)c(=O)oc2c(C)c(OCc3ccccc3)ccc12					60	85		
Cc1c(CCC(=O)O)c(=O)oc2cc(OCc3cccc(-c4ccccc4)c3)ccc12	4	1	10 (≈ 4.14 µg/mL)	2.5 (≈ 1.04 µg/mL)		15	10.1	
CCc1c(OCc2ccc(-c3ccccc3)cc2)ccc2c(C)c(CCCC(=O)O)c(=O)oc12	6.2	3.1	> 100	2.5 (≈ 1.14 µg/mL)	1.8	5	15.4	> 100
Cc1c(CCC(=O)O)c(=O)oc2cc(OCc3nccc4ccccc34)ccc12					> 100	> 100		
CC(=O)NCCNC(=O)CCc1c(C)c2ccc(OCc3ccc(-c4ccccc4)cc3)c(C)c2oc1=O					> 100	> 100		
CCc1c(OCc2ccc(-c3ccccc3)cc2)ccc2c(C)c(CCC(=O)O)c(=O)oc12	34	8.4	5 (≈ 2.21 µg/mL)	1.25 (≈ 0.553 µg/mL)		2	42	
Cc1c(OCc2ccc(-c3ccccc3)cc2)ccc2cc(CCC(=O)O)c(=O)oc12	>40	2.5	> 100		14	21	> 100	> 100
Cc1c(CCC(=O)O)c(=O)oc2cc(OCc3ccc4ccc(Cl)cc4n3)ccc12					70	> 100		
